Screens from PubChem BioAssay.
An excerpt weighted towards active compounds, which were near 4.8% of everything screened.
UPR CHOP act – apoptotic UPR (CHOP) activation; activation, % at 10 µM; AID 449763; CHO-CHOP luciferase reporter, luminescence; percent of tunicamycin response over DMSO baseline; actives 0.34% (n = 330,000);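 active means at 10 µM dose, activation of 40% or more, normalized to positive control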
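Assay system: CHO cells with stable CHOP pathway luciferase reporter; Buffer or medium: F12 plus 10% serum; Times: 16-18 h cell attachment, then 6 h compound exposure, 37 °C; Signal: luciferase luminescence; Read-out basis: percent activation relative to tunicamycin control; Control set: tunicamycin high control, DMSO low control.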
SKKanGAS inh – SKKanGAS growth inhibition. actives 1.3% (n = 300,000). inhibition, % at 7.5 µM. S. pyogenes SKKanGAS, kanamycin growth, BacTiter-Glo, 6 h;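 active means mean replicate score, as percent of positive control median, at least 50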;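 further: strain carries kanamycin resistance gene driven by streptokinase promoter and grows in 40 µg/ml kanamycin; loss of luminescence reflects streptokinase promoter inhibition or plain growth inhibition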
Mdm2-MdmX inh – disrupts the human Mdm2-MdmX interaction | O15151+Q00987 | SaOS-2 split-luciferase Mdm2/MdmX complementation, luminescence | inhibition, % at 8 µM | actives 3% (n = 330,000) | AID 485346;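 active means inhibition of at least 50% at 8 µM in the primary screen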
Target sequence (O15151 whole entry, looked up): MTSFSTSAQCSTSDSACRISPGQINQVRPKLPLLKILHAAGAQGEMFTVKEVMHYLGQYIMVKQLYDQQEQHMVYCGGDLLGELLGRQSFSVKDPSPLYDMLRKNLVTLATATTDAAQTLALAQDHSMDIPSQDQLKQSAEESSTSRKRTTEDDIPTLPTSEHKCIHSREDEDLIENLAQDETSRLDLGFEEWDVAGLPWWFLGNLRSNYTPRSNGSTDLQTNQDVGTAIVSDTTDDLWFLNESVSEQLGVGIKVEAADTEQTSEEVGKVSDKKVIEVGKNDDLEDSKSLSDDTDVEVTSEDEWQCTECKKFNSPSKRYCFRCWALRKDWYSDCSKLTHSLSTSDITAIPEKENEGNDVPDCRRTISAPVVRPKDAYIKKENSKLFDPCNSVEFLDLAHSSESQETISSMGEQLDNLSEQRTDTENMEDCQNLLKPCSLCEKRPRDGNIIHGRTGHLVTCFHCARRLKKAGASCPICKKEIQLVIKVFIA
Target sequence (Q00987 whole entry, looked up): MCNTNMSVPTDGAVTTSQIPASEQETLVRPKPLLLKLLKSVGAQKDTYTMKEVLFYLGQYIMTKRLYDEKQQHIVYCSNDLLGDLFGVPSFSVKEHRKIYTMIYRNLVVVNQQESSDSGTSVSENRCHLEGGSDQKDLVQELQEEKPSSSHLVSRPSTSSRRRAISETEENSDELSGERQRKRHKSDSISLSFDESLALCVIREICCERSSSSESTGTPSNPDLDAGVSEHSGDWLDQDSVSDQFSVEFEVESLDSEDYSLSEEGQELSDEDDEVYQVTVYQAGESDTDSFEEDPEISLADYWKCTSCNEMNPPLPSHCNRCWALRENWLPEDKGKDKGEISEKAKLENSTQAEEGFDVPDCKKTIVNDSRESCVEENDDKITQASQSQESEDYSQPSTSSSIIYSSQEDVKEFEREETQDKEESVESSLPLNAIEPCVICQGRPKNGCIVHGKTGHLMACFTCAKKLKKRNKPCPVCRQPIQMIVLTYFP
CSC inhib – blocks cancer stem cells; cancer stem cell-like cells viability, luminescence; inhibition, % at 7.5 µM; actives 1.1% (n = 300,000); AID 2717; in the data active means inhibition above about 75%; tested in HMLE shEcad cells
XBP1 UPR activ – adaptive UPR (XBP1) activation | CHO-XBP1 luciferase reporter, IRE1-XBP1 UPR activation, luminescence; percent of tunicamycin response, DMSO as zero | activation, % at 20 µM | actives 0.33% (n = 330,000) | AID 463104;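 active means versus positive control, 20 µM dose yields 30% or more activation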
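Material: CHO cell line with stable XBP1 luciferase reporter; buffer or medium: F12 medium containing 10% fetal bovine serum; compound: single point, 20 µM final compound, 1% DMSO; incubation: 6 h treatment, 37 °C; measured by: glow luminescence from Steady-Glo reagent; evaluation: activation, % of tunicamycin; control set: tunicamycin high, DMSO low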
Beta cell apopt – beta cell apoptosis inhibition; INS-1E cytokine-induced death, ATP luminescence, 48 h; percent of positive-control rescue, neutral wells zero; protection from apoptosis, % (no concentration beside the values); actives 0.8% (n = 300,000); AID 435005;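 active means Every replicate reaches about 75%, or at least half do and their mean reaches it too, limit read from the data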;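 further: higher means more ATP so stronger rescue from cytokine killing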
Mdm2 MdmX conf – human Mdm2/MdmX binding inhibition, confirmed; inhibition, % at 8 µM; luminescent assay; AID 489028; actives 55% (n = 10,000); shares compounds with Mdm2-MdmX inh; in the data active means inhibition above about 40%
Full FLuc ctr – counter-screen for Mdm2/MdmX inhibitors: full-length luciferase; actives 77% (n = 6,200); shares compounds with Mdm2-MdmX inh; SaOS-2 full-length luciferase counterscreen, luminescence; AID 504607; inhibition, % at 8 µM;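 active means mean inhibition at 8 µM reaching about 37%, which flags the compound as non-specific, limit read from the data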;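 further: p53-null SaOS-2 cells with luciferase driven by a doxycycline-inducible promoter; compound on cells about two nights before reading with doxycycline added after day one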
Of the large screens only hits and unclear results are named; the others gave an inactive call (follow-up assays come after a bar, where shown); ! = not active in a repeat.

O=C1c2ccccc2NC(c2ccc(-c3ccc(C(F)(F)F)cc3)o2)N1O (stereo unspecified)	Mdm2-MdmX inh 67 (no result: SKKanGAS inh, CSC inhib) | Mdm2 MdmX conf 49 | Full FLuc ctr 42
O=c1c2ccccc2sc2ccc(C#CC3(O)CCCCC3)cc12	Mdm2-MdmX inh 94 | Mdm2 MdmX conf 94 | Full FLuc ctr inactive
C=C(C)COc1ccc(-c2n[nH]c(C)c2-c2ccc(OC)cc2)c(O)c1	SKKanGAS inh 61, Mdm2-MdmX inh 61, CSC inhib active | Mdm2 MdmX conf 49 | Full FLuc ctr 71
COc1ccc2c(-c3cnc(N4CCOCC4)nc3)c(-c3ccc(S(C)(=O)=O)cc3)sc2c1	Mdm2-MdmX inh 68 (no result: SKKanGAS inh) | Mdm2 MdmX conf inactive
Cn1c(O)c(/C=C2\C=Nc3ccccc32)sc1=Nc1ccc(C(=O)O)cc1	none
COc1ccccc1-c1c(C)oc2c(CN3CCCCC3C)c(O)ccc2c1=O (stereo unspecified)	none
CCOC(=O)C1CCN(C(=O)c2ccc3c(c2)NC(=O)/C(=C/c2ccccc2)S3)CC1	none
COc1ccccc1CCNC(=O)C(=O)NCC1OCCN1S(=O)(=O)c1ccc([N+](=O)[O-])cc1 (stereo unspecified)	none
CCOC(=O)c1c(-c2ccccc2)oc2cc(CN(C)C)c(O)c(CN(C)C)c12	Mdm2-MdmX inh 54.0, CSC inhib 93.8 | Mdm2 MdmX conf 62.3 | Full FLuc ctr 48.1
C/C(=N\NC(=O)CCCNc1ccc(C)cc1)c1ccccn1	Mdm2-MdmX inh 62 | Mdm2 MdmX conf 55 | Full FLuc ctr 47
O=c1c2ccccc2oc2cc(C#CC3(O)CCCCC3)ccc12	Mdm2-MdmX inh 87 | Mdm2 MdmX conf 76 | Full FLuc ctr 98
O=C(N/N=C/c1ccccc1Br)c1cccc(S(=O)(=O)N2CCOCC2)c1	none (no result: SKKanGAS inh, CSC inhib)
CCn1nnc(NC(=O)c2cccc(-c3cc4ccccc4oc3=O)c2)n1	none
CC(C)c1ccc(C(=O)COC(=O)C(O)c2ccccc2)cc1 (stereo unspecified)	none (no result: SKKanGAS inh)
Cc1c(C(=O)N2CCN(CCc3ccccn3)CC2)oc2ccc(Cl)cc12	none
O=C(CCc1c[nH]c2ccccc12)OCc1ccc(Br)cc1	none
NC(=NCCCCCCN=C(N)/N=C(\N)Nc1ccc(Cl)cc1)/N=C(\N)Nc1ccc(Cl)cc1	SKKanGAS inh 103, Mdm2-MdmX inh 91, CSC inhib 78!, Beta cell apopt 120 | Mdm2 MdmX conf 66 | Full FLuc ctr 57
Nc1ccc2nc(-c3ccccc3)sc2c1	none
CCc1ccccc1N(CC(=O)NC(C)(C)CC)C(=O)CCC(=O)Nc1nccs1	none
COCCNC(=O)c1ccc(C2SCC(=O)N2CCc2ccccc2)cc1 (stereo unspecified)	none
Cc1onc(-c2ccccc2Cl)c1C(=O)N1CCN(c2ccccc2)CC1	none
N#Cc1cnn2c(-c3cccc([N+](=O)[O-])c3)ccnc12	none (no result: SKKanGAS inh)
CC(C)(C)n1nnnc1C(c1ccc(C(F)(F)F)cc1)N(Cc1ccc(F)cc1)Cc1ccco1 (stereo unspecified)	Mdm2-MdmX inh 90, Beta cell apopt 107 | Mdm2 MdmX conf inactive
Nc1[nH]n2c(=O)c3c(nc2c1N=Nc1ccc(Cl)cc1)CCCC3	SKKanGAS inh 83, Mdm2-MdmX inh 53 | Mdm2 MdmX conf inactive
CCCCC(=O)NC(c1ccccc1)c1ccc2cccnc2c1O (stereo unspecified)	Mdm2-MdmX inh 72, CSC inhib 110, Beta cell apopt 99 | Mdm2 MdmX conf 88 | Full FLuc ctr 50
NC(N)=N/N=C/c1ccc(OCc2ccccc2Cl)cc1	Mdm2-MdmX inh 98, CSC inhib 105 | Mdm2 MdmX conf 67 | Full FLuc ctr inactive
COc1ccc(C(=O)c2ccc(Br)cc2)c2ccccc12	Mdm2-MdmX inh 52 | Mdm2 MdmX conf 53 | Full FLuc ctr 80
COCCOc1ccc(C(F)(F)F)cc1NC(=O)COC(=O)C12CC3CC(CC(O)(C3)C1)C2	none
O=C(N/N=C/c1cc([N+](=O)[O-])ccc1O)c1ccc(COc2ccc3c(c2)CCC3)o1	Mdm2-MdmX inh 94, CSC inhib 101, XBP1 UPR activ 33, Beta cell apopt 105 | Mdm2 MdmX conf 72 | Full FLuc ctr 51
COc1ccc(-c2noc(CSc3nc4sc(C)c(C)c4c(=O)n3-c3ccccc3)n2)cc1	none
COCCN1CCCC(CNCc2cn(C)nc2-c2ccc(Oc3ccccc3)cc2)C1 (stereo unspecified)	Mdm2-MdmX inh 71.3 | Mdm2 MdmX conf 60.3 | Full FLuc ctr 50.0
CC(C)(C)n1nnnc1C(c1ccc(F)cc1)N(Cc1ccc(F)cc1)Cc1ccco1 (stereo unspecified)	Mdm2-MdmX inh 61, Beta cell apopt 77 | Mdm2 MdmX conf inactive
O=S(=O)(c1ccccc1)c1nnn2c1nc(NC1CCN(Cc3ccccc3)CC1)c1ccccc12	Mdm2-MdmX inh 54 | Mdm2 MdmX conf inactive
O=C(COC(=O)c1cc(=O)[nH]c2ccccc12)NCc1ccc(Cl)cc1	none (no result: SKKanGAS inh)
CC(C)CN(C(=O)COC(=O)/C=C/c1ccc(Cl)c(Cl)c1)c1c(N)n(Cc2ccccc2)c(=O)[nH]c1=O	Mdm2-MdmX inh 92 (no result: SKKanGAS inh, CSC inhib, Beta cell apopt) | Mdm2 MdmX conf inactive
CCCCC(CC)C(=O)Nc1cc(C(=O)NCCC)ccc1N1CCC2(CC1)CC(c1cccc(Br)c1)=NO2 (stereo unspecified)	none
O=C(COc1ccc([N+](=O)[O-])cc1)NCc1cccnc1	none
CCCOc1ccccc1Cn1c(=O)oc2ccccc21	none (no result: Beta cell apopt)
Cc1cccc(N2CCN(C(=O)c3ccccc3SCC(=O)N3CCCC3)CC2)c1C	none (no result: SKKanGAS inh)
O=C(Oc1ccc(Br)cc1C(=S)N1CCOCC1)c1ccc([N+](=O)[O-])cc1[N+](=O)[O-]	none (no result: CSC inhib)
CCOC(=O)C1CCN(c2cc3c(cc2NC(=O)c2ccc(OC)c(OC)c2)n(C)c(=O)n3C)CC1	Mdm2-MdmX inh 65.0 | Mdm2 MdmX conf inactive
Cc1nc(Cc2nnc(SC(C)C(=O)Nc3cccc(C#N)c3)o2)cs1 (stereo unspecified)	none
O=C(NNC(=O)c1cc(-c2ccc(Cl)cc2Cl)nc2ccccc12)Nc1ccccc1	SKKanGAS inh 74, Mdm2-MdmX inh 64 | Mdm2 MdmX conf inactive
CC(C)Oc1ccc(C(=O)Nc2nc3ccccc3[nH]2)cc1	SKKanGAS inh 55, Mdm2-MdmX inh 69 | Mdm2 MdmX conf 67 | Full FLuc ctr 46
Cc1ccc(S(=O)(=O)NCCC(=O)NC2CCCCCC2)cc1	none (no result: SKKanGAS inh, CSC inhib, Beta cell apopt)
Cc1cccc(-n2c(SCC(=O)Nc3ncc(Cl)cc3Cl)nc3ccccc32)c1	none (no result: UPR CHOP act, Mdm2-MdmX inh, XBP1 UPR activ)
CC(/C=C/c1ccccc1)=N\NC(=O)c1ccc(Br)cc1	none
